Data published in ChEMBL document CHEMBL1151705, “Novel azalides derived from 16-membered macrolides. Part II: Isolation of the linear 9-formylcarboxylic acid and its sequential macrocyclization with an amino alcohol or an azidoamine” (2008).
Values after ≈ are worked out from the molar mass of the structure shown.

Key:
Type in all cases: functional
Streptococcus pneumoniae [1] = assay: Antimicrobial activity against Streptococcus pneumoniae 8 expressing inducible ermB after 20 hrs by agar dilution method; details: Streptococcus pneumoniae, 20 h; read-out: MIC
In short: (§1)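 Streptococci, H. influenzae and M. catarrhalis were precultured on blood agar plates. Suspensions of about 10⁶ CFU/ml were inoculated onto sensitivity disk agar supplemented with 5% horse blood and incubated at 37 °C for 20 h. MIC was read as the lowest drug concentration with no visible growth.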

Streptococcus pneumoniae [2] = assay: Antimicrobial activity against Streptococcus pneumoniae 9 expressing mefA after 20 hrs by agar dilution method; details: Streptococcus pneumoniae, 20 h; read-out: MIC; in short: as §1
Streptococcus pneumoniae [3] = assay: Antimicrobial activity against Streptococcus pneumoniae 10 expressing mefA after 20 hrs by agar dilution method; details: Streptococcus pneumoniae, 20 h; read-out: MIC; in short: as §1
Streptococcus pyogenes [4] = assay: Antimicrobial activity against drug-susceptible Streptococcus pyogenes 1 after 20 hrs by agar dilution method; details: Streptococcus pyogenes, 20 h; read-out: MIC; in short: as §1
Streptococcus pyogenes [5] = assay: Antimicrobial activity against Streptococcus pyogenes 2 constitutively expressing ermB after 20 hrs by agar dilution method; in short: as §1
Streptococcus pyogenes [6] = assay: Antimicrobial activity against Streptococcus pyogenes 3 expressing mefA after 20 hrs by agar dilution method; details: Streptococcus pyogenes, 20 h; read-out: MIC; in short: as §1
Moraxella catarrhalis [7] = assay: Antimicrobial activity against drug-susceptible Moraxella catarrhalis 1 after 20 hrs by agar dilution method; details: Moraxella catarrhalis, 20 h; read-out: MIC; in short: as §1
Moraxella catarrhalis [8] = assay: Antimicrobial activity against drug-susceptible Moraxella catarrhalis 2 after 20 hrs by agar dilution method; details: Moraxella catarrhalis, 20 h; read-out: MIC; in short: as §1
Haemophilus influenzae [9] = assay: Antimicrobial activity against drug-susceptible Haemophilus influenzae 1 after 20 hrs by agar dilution method; details: Haemophilus influenzae, 20 h; read-out: MIC; in short: as §1
Haemophilus influenzae [10] = assay: Antimicrobial activity against drug-susceptible Haemophilus influenzae 2 after 20 hrs by agar dilution method; details: Haemophilus influenzae, 20 h; read-out: MIC; in short: as §1
Haemophilus influenzae [11] = assay: Antimicrobial activity against drug-susceptible Haemophilus influenzae 3 after 20 hrs by agar dilution method; details: Haemophilus influenzae, 20 h; read-out: MIC; in short: as §1
Haemophilus influenzae [12] = assay: Antimicrobial activity against drug-susceptible Haemophilus influenzae 4 after 20 hrs by agar dilution method; details: Haemophilus influenzae, 20 h; read-out: MIC; in short: as §1
Staphylococcus aureus [13] = assay: Antimicrobial activity against drug-susceptible Staphylococcus aureus 209P JC-1 after 20 hrs by agar dilution method; details: Staphylococcus aureus, 209P, 20 h; read-out: MIC
In short: (§2)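 Agar dilution MIC. S. aureus seed culture was grown in sensitivity test broth. Cell suspension (about 10⁶ CFU/ml) was inoculated onto sensitivity disk agar with 5% horse blood and incubated at 37 °C for 20 h. MIC was the lowest drug concentration that prevented visible growth.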

Staphylococcus aureus [14] = assay: Antimicrobial activity against drug-susceptible Staphylococcus aureus 2 after 20 hrs by agar dilution method; details: Staphylococcus aureus, 20 h; read-out: MIC; in short: as §2
Staphylococcus aureus [15] = assay: Antimicrobial activity against drug-susceptible Staphylococcus aureus 3 after 20 hrs by agar dilution method; details: Staphylococcus aureus, 20 h; read-out: MIC; in short: as §2
Staphylococcus aureus [16] = assay: Antimicrobial activity against Staphylococcus aureus 4 constitutively expressing ermA after 20 hrs by agar dilution method; in short: as §2
Staphylococcus aureus [17] = assay: Antimicrobial activity against Staphylococcus aureus 5 expressing inducible ermB after 20 hrs by agar dilution method; details: Staphylococcus aureus, 20 h; read-out: MIC; in short: as §2
Streptococcus pneumoniae [18] = assay: Antimicrobial activity against drug-susceptible Streptococcus pneumoniae DP1 Type1 after 20 hrs by agar dilution method; details: Streptococcus pneumoniae, 20 h; read-out: MIC; in short: as §1
Streptococcus pneumoniae [19] = assay: Antimicrobial activity against drug-susceptible Streptococcus pneumoniae 2 after 20 hrs by agar dilution method; details: Streptococcus pneumoniae, 20 h; read-out: MIC; in short: as §1
Streptococcus pneumoniae [20] = assay: Antimicrobial activity against Streptococcus pneumoniae 5 constitutively expressing ermB/mefA after 20 hrs by agar dilution method; details: Streptococcus pneumoniae, 20 h; read-out: MIC; in short: as §1
Streptococcus pneumoniae [21] = assay: Antimicrobial activity against Streptococcus pneumoniae 6 constitutively expressing ermB after 20 hrs by agar dilution method; details: Streptococcus pneumoniae, 20 h; read-out: MIC; in short: as §1
Streptococcus pneumoniae [22] = assay: Antimicrobial activity against Streptococcus pneumoniae 7 expressing inducible ermB after 20 hrs by agar dilution method; details: Streptococcus pneumoniae, 20 h; read-out: MIC; in short: as §1
Staphylococcus aureus [23] = assay: Antimicrobial activity against Staphylococcus aureus 6 expressing inducible ermB after 20 hrs by agar dilution method; in short: as §2

Row | MIC (Streptococcus pneumoniae [1]) [µg/mL] | MIC (Streptococcus pneumoniae [2]) [µg/mL] | MIC (Streptococcus pneumoniae [3]) [µg/mL] | MIC (Streptococcus pyogenes [4]) [µg/mL] | MIC (Streptococcus pyogenes [5]) [µg/mL] | MIC (Streptococcus pyogenes [6]) [µg/mL] | MIC (Moraxella catarrhalis [7]) [µg/mL] | MIC (Moraxella catarrhalis [8]) [µg/mL] | MIC (Haemophilus influenzae [9]) [µg/mL] | MIC (Haemophilus influenzae [10]) [µg/mL] | MIC (Haemophilus influenzae [11]) [µg/mL] | MIC (Haemophilus influenzae [12]) [µg/mL] | MIC (Staphylococcus aureus [13]) [µg/mL] | MIC (Staphylococcus aureus [14]) [µg/mL] | MIC (Staphylococcus aureus [15]) [µg/mL] | MIC (Staphylococcus aureus [16]) [µg/mL] | MIC (Staphylococcus aureus [17]) [µg/mL] | MIC (Streptococcus pneumoniae [18]) [µg/mL] | MIC (Streptococcus pneumoniae [19]) [µg/mL] | MIC (Streptococcus pneumoniae [20]) [µg/mL] | Compound | further results
1 | > 128 | 0.5 (≈ 0.49 µM) | 0.25 (≈ 0.245 µM) | 0.25 (≈ 0.245 µM) | > 128 | 0.5 (≈ 0.49 µM) | 0.25 (≈ 0.245 µM) | 0.5 (≈ 0.49 µM) | > 128 | 2 (≈ 1.96 µM) | 16 (≈ 15.7 µM) | 16 (≈ 15.7 µM) | 0.5 (≈ 0.49 µM) | 1 (≈ 0.979 µM) | 0.5 (≈ 0.49 µM) | > 128 | 0.5 (≈ 0.49 µM) | 0.25 (≈ 0.245 µM) | 0.25 (≈ 0.245 µM) | > 128 | CCOC(=O)[C@H]1[C@H](C)O[C@@H](O[C@H]2[C@H](N(C)C)[C@@H](O)[C@H](O[C@H]3[C@@H](CC=O)C[C@@H](C)[C@@H](OC(C)=O)CN(CCCCc4ccccc4)CC[C@@H](C)OC(=O)C[C@@H](OC(=O)CC)[C@@H]3OC)O[C@@H]2C)C[C@@]1(C)OC(C)=O | MIC (Streptococcus pneumoniae [21]): > 128 µg/mL; MIC (Streptococcus pneumoniae [22]): > 128 µg/mL; MIC (Staphylococcus aureus [23]): 1 µg/mL (≈ 0.979 µM)
2 | 16 (≈ 16.7 µM) | 0.13 (≈ 0.136 µM) | 0.13 (≈ 0.136 µM) | 0.25 (≈ 0.261 µM) | > 128 | 1 (≈ 1.04 µM) | 2 (≈ 2.09 µM) | 1 (≈ 1.04 µM) | 16 (≈ 16.7 µM) | 1 (≈ 1.04 µM) | 4 (≈ 4.17 µM) | 8 (≈ 8.34 µM) | 0.5 (≈ 0.521 µM) | 1 (≈ 1.04 µM) | 0.5 (≈ 0.521 µM) | > 128 | 0.5 (≈ 0.521 µM) | 0.06 (≈ 0.0626 µM) | 0.13 (≈ 0.136 µM) | > 128 | CCOC(=O)[C@H]1[C@H](C)O[C@@H](O[C@H]2[C@H](N(C)C)[C@@H](O)[C@H](O[C@H]3[C@@H](CC=O)C[C@@H](C)[C@@H](O)CN(CCCc4ccnc5ccccc45)CCCNC(=O)C[C@@H](OC(=O)CC)[C@@H]3OC)O[C@@H]2C)C[C@@]1(C)O | MIC (Streptococcus pneumoniae [21]): > 128 µg/mL; MIC (Streptococcus pneumoniae [22]): 16 µg/mL (≈ 16.7 µM); MIC (Staphylococcus aureus [23]): 0.5 µg/mL (≈ 0.521 µM)
3 | 128 (≈ 143 µM) | 0.5 (≈ 0.557 µM) | 0.5 (≈ 0.557 µM) | 0.25 (≈ 0.278 µM) | > 128 | 0.5 (≈ 0.557 µM) | 1 (≈ 1.11 µM) | 2 (≈ 2.23 µM) | 64 (≈ 71.3 µM) | 2 (≈ 2.23 µM) | 32 (≈ 35.6 µM) | 16 (≈ 17.8 µM) | 0.5 (≈ 0.557 µM) | 1 (≈ 1.11 µM) | 0.5 (≈ 0.557 µM) | > 128 | 0.5 (≈ 0.557 µM) | 0.25 (≈ 0.278 µM) | 0.5 (≈ 0.557 µM) | > 128 | CCC(=O)O[C@@H]1CC(=O)O[C@H](C)C/C=C/C=C/[C@H](OC(C)=O)[C@H](C)C[C@H](CC=O)[C@H](O[C@@H]2O[C@H](C)[C@@H](O[C@H]3C[C@@](C)(OC(C)=O)[C@@H](OC(=O)CC)[C@H](C)O3)[C@H](N(C)C)[C@H]2O)[C@H]1OC [MIOCAMYCIN] | MIC (Streptococcus pneumoniae [21]): > 128 µg/mL; MIC (Streptococcus pneumoniae [22]): 64 µg/mL (≈ 71.3 µM); MIC (Staphylococcus aureus [23]): 1 µg/mL (≈ 1.11 µM)
4 | 8 (≈ 8.18 µM) | 0.13 (≈ 0.133 µM) | 0.13 (≈ 0.133 µM) | 0.06 (≈ 0.0613 µM) | > 128 | 0.25 (≈ 0.256 µM) | 0.13 (≈ 0.133 µM) | 0.25 (≈ 0.256 µM) | 16 (≈ 16.4 µM) | 1 (≈ 1.02 µM) | 4 (≈ 4.09 µM) | 8 (≈ 8.18 µM) | 0.25 (≈ 0.256 µM) | 1 (≈ 1.02 µM) | 0.5 (≈ 0.511 µM) | > 128 | 0.25 (≈ 0.256 µM) | 0.13 (≈ 0.133 µM) | 0.25 (≈ 0.256 µM) | > 128 | CCOC(=O)[C@H]1[C@H](C)O[C@@H](O[C@H]2[C@H](N(C)C)[C@@H](O)[C@H](O[C@H]3[C@@H](CC=O)C[C@@H](C)[C@@H](O)CN(CCCCc4ccccc4)CCCCNC(=O)C[C@@H](OC(=O)CC)[C@@H]3OC)O[C@@H]2C)C[C@@]1(C)OC(C)=O | MIC (Streptococcus pneumoniae [21]): > 128 µg/mL; MIC (Streptococcus pneumoniae [22]): 8 µg/mL (≈ 8.18 µM); MIC (Staphylococcus aureus [23]): 1 µg/mL (≈ 1.02 µM)
